Experimental data as given in ChEMBL document CHEMBL1141114, “Adenosine kinase inhibitors. 5. Synthesis, enzyme inhibition, and analgesic activity of diaryl-erythro-furanosyltubercidin analogues” (J Med Chem, 2005).

Experiments:
Adenosine kinase = Adenosine kinase (Homo sapiens, UniProt P55263); test: Inhibitory concentration against human recombinant adenosine kinase using [14C]AMP as radioligand
Rattus norvegicus [1] = test: Percent inhibition of the licking and biting behavior in response to formalin injection at a dose of 20 mg/Kg when given orally in rat by formalin paw assay; (n=6); format: functional; conditions: po
Outline: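 Rats got 20 mg/kg orally in PEG 400 vehicle 2 h before intraplantar formalin, n = 6. Activity is expressed as % inhibition of licking and biting behaviour.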

[2] = Plasma clearance at a dose of 3 mg/Kg in dog when given orally; format: ADME, organism-based, Canis lupus familiaris; conditions: po
Outline: (§1)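 Rats and dogs, n = 3 per group. Oral dosing at 3 mg/kg as a suspension in 0.1% methylcellulose; intravenous dosing at 1 mg/kg as a solution in 75% PEG 400/25% saline. Plasma sampled at 0.25, 0.5, 1, 2, 4, 8 and 24 h and drug levels measured by HPLC. […] Parameters reported as mean ± S.D.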

[3] = Bioavailability at a dose of 3 mg/Kg in dog when given orally; format: ADME, organism-based, Canis lupus familiaris; conditions: in vivo, po; outline: as §1
[4] = Bioavailability at a dose of 3 mg/Kg in rat when given orally; format: ADME, organism-based; conditions: in vivo, po; outline: as §1
[5] = Plasma clearance at a dose of 1 mg/kg in dog when given i.v.; format: ADME, organism-based, Canis lupus familiaris; set-up: dose 1 mg/kg, route intravenous; conditions: iv; outline: as §1
[6] = Plasma clearance at a dose of 1 mg/Kg in rat when given i.v.; format: ADME, organism-based; conditions: iv; outline: as §1
[7] = Time required to be halved at a dose of 1 mg/kg in dog when given i.v.; format: ADME, organism-based, Canis lupus familiaris; set-up: dose 1 mg/kg, route intravenous; conditions: in vivo, iv; outline: as §1
[8] = Time required to be halved at a dose of 1 mg/Kg in rat when given i.v.; format: ADME, organism-based; conditions: in vivo, iv; outline: as §1
[9] = Time required to be halved at a dose of 3 mg/Kg in dog when given orally; format: ADME, organism-based, Canis lupus familiaris; conditions: in vivo, po; outline: as §1
[10] = Time required to be halved at a dose of 3 mg/Kg in rat when given orally; format: ADME, organism-based; conditions: in vivo, po; outline: as §1
[11] = Plasma clearance at a dose of 3 mg/Kg in rat when given orally; format: ADME, organism-based; conditions: po; outline: as §1
[12] = Distributed volume at a dose of 1 mg/kg in dog when given i.v.; format: ADME, organism-based, Canis lupus familiaris; set-up: dose 1 mg/kg, route intravenous; conditions: in vivo, iv; outline: as §1
[13] = Distributed volume at a dose of 1 mg/Kg in rat when given i.v.; format: ADME, organism-based; conditions: in vivo, iv; outline: as §1
[14] = Distributed volume at a dose of 3 mg/Kg in dog when given orally; format: ADME, organism-based, Canis lupus familiaris; conditions: in vivo, po; outline: as §1
[15] = Distributed volume at a dose of 3 mg/Kg in rat when given orally; format: ADME, organism-based; conditions: in vivo, po; outline: as §1
[16] = Area under the plot of plasma concentration at a dose of 1 mg/kg in dog when given i.v.; format: ADME, organism-based, Canis lupus familiaris; set-up: dose 1 mg/kg, route intravenous; conditions: iv, read-out: AUC 0-24h; outline: as §1
[17] = Area under the plot of plasma concentration at a dose of 1 mg/Kg in rat when given i.v.; format: ADME; conditions: iv; outline: as §1
[18] = Area under the plot of plasma concentration at a dose of 3 mg/Kg in dog when given orally; format: ADME, Canis lupus familiaris; conditions: po, read-out: AUC 0-24h; outline: as §1
[19] = Area under the plot of plasma concentration at a dose of 3 mg/Kg in rat when given orally; format: ADME; conditions: po; outline: as §1
[20] = Maximum time to achieve plasma concentration at a dose of 3 mg/Kg in dog when given orally; format: ADME, organism-based, Canis lupus familiaris; conditions: po; outline: as §1
[21] = Maximum time to achieve plasma concentration at a dose of 3 mg/Kg in rat when given orally; format: ADME, organism-based; conditions: po; outline: as §1
Rattus norvegicus [22] = test: Effective dose for the […] effect measured after 2 hr when given orally in rat by rotarod assay.; format: functional; conditions: po
Outline: (§2)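 Fasted male SD rats (90–110 g) were dosed orally at 10–300 mg/kg in 0.1% MC. They were first trained to walk on a rotarod at 5 rpm for 150 s. Walking time, as a measure of sedation and ataxia, was recorded at 0, 0.5, 1, 2 and 5 h after dosing, with a 150 s cutoff.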

Rattus norvegicus [23] = test: Effective dose for the […] effect measured after 5 h when given orally in rat by rotarod assay.; format: functional; conditions: po; outline: as §2
Rattus norvegicus [24] = test: Effective dose for the analgesic effect measured at 3 hr after administration when given orally by hot plate assay; (n=6); format: functional; conditions: po
Outline: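 Fasted male SD rats (150–200 g) were gavaged with vehicle or graded doses. Hind-paw lick latency on a 50 °C hot plate (60 s max) was measured before dosing and at 0.5–4 h after.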

Rattus norvegicus [25] = test: Effective dose of the licking and biting behavior in response to formalin injection at a dose of 20 mg/Kg when given orally in rat by formalin paw assay; (n=6); format: functional; conditions: po
[26] = Maximum plasma concentration at a dose of 1 mg/kg in dog when given i.v.; format: ADME, organism-based, Canis lupus familiaris; set-up: dose 1 mg/kg, route intravenous; conditions: iv; outline: as §1
[27] = Maximum plasma concentration at a dose of 1 mg/Kg in rat when given i.v.; format: ADME, organism-based; set-up: dose 1 mg/Kg, route intravenous; conditions: iv; outline: as §1
[28] = Maximum plasma concentration at a dose of 3 mg/Kg in dog when given orally; format: ADME, organism-based, Canis lupus familiaris; set-up: dose 3 mg/Kg, route oral; conditions: po; outline: as §1
[29] = Maximum plasma concentration at a dose of 3 mg/Kg in rat when given orally; format: ADME, organism-based; set-up: dose 3 mg/Kg, route oral; conditions: po; outline: as §1
Monkey = test: Effective dose for the analgesic effect measured after bradykinin injection when given orally by marmoset monkey bradykinin-induced licking; (n=6); format: functional; conditions: po
Outline: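 Six male marmosets (Callithrix jacchus, 250–340 g) got 0.3, 3, 10 or 30 mg/kg po, or 0.1% MC vehicle. At 60 min, 100 μL of 1 mM bradykinin in saline was injected intraplantar, alternating feet. Pain behaviour was scored 0–3 every 15 s for 15 min from video. Sessions were 2 weeks apart.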

Rattus norvegicus [30] = test: Effective dose for the analgesic effect measured after carrageenan injection when given orally by carrageenan-induced mechanical hyperalgesia test; format: functional; conditions: po
Outline: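 Fasted male SD rats (100–120 g) were dosed orally with 1, 3 or 10 mg/kg in 0.1% MC 1 h before intraplantar carrageenan (1%, 100 μL/paw). Mechanical hyperalgesia was read by Randall-Selitto analgesimeter at 3, 4 and 5 h after carrageenan.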

Rattus norvegicus [31] = test: Percent inhibition of the analgesic effect measured after carrageenan injection at a dose of 20 mg/Kg therapeutic when given orally by carrageenan-induced thermal hyperalgesia test; format: functional
Outline: (§3)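 Fasted male SD rats (160–180 g) were injected in the right hind plantar paw with lambda carrageenan (2 mg in 100 μL). They were gavaged with 20 mg/kg or vehicle (PEG400/0.2% Tween/5% propylene glycol), either 0.5 h before (prophylactic) or 2 h after (therapeutic) carrageenan. Hargreaves heat withdrawal was measured in the inflamed and control paws at 3.5–4.5 h.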

Rattus norvegicus [32] = test: Percent inhibition of the analgesic effect measured after carrageenan injection at a dose of 20 mg/Kg prophylactic when given orally by carrageenan-induced thermal hyperalgesia test; format: functional; outline: as §3

Adenosine kinase, sequence (P55263 whole entry): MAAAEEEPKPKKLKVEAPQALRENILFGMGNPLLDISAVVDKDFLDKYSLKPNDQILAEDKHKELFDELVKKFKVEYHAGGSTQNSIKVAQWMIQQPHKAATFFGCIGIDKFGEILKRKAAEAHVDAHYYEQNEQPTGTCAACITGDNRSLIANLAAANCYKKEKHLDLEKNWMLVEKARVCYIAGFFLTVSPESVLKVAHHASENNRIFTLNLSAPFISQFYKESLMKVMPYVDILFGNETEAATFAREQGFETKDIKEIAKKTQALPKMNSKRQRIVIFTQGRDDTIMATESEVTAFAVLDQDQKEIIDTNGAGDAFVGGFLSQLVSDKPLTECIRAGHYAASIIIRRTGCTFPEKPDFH

O[C@H]1[C@H](n2cc(-c3ccccc3)c3c(Nc4ccc(F)cc4)ncnc32)OC2(CC2)[C@H]1O
IC50 (Adenosine kinase): 0.3 nM

Nc1ncnc2c1c(I)cn2[C@@H]1OC[C@@H](O)[C@H]1O
IC50 (Adenosine kinase): 6 nM

CCOc1ccc(-c2cn([C@@H]3OC[C@@H](O)[C@H]3O)c3ncnc(Nc4ccccc4OC)c23)cc1
IC50 (Adenosine kinase): 5.3 nM
inhibition in vivo at 20 mg/kg (Rattus norvegicus [1]): 16%

CCOc1ccc(Nc2ncnc3c2c(-c2ccccc2)cn3[C@@H]2OC[C@@H](O)[C@H]2O)cc1
IC50 (Adenosine kinase): 3 nM
inhibition in vivo at 20 mg/kg (Rattus norvegicus [1]): 41%

O[C@@H]1[C@H](O)CO[C@H]1n1cc(-c2ccccc2)c2c(Nc3ccc(F)cc3)ncnc21
IC50 (Adenosine kinase): 6 nM
CL/F [2]: 6.67 mL/min/kg
bioavailability [3]: 60%
bioavailability [4]: 61.2%
clearance [5]: 6.67 mL/min/kg
clearance [6]: 21.7 mL/min/kg
half-life [7]: 3.9 h
half-life [8]: 3.2 h
half-life [9]: 4 h
half-life [10]: 3 h
CL/F [11]: 25 mL/min/kg
Vd [12]: 2 L/kg
Vd [13]: 6.9 L/kg
Vd [14]: 2.2 L/kg
Vd [15]: 6.2 L/kg
AUC [16]: 2970 ng·h/mL
AUC0-8h [17]: 785 ng·h/mL
AUC [18]: 5340 ng·h/mL
AUC0-8h [19]: 1440 ng·h/mL
Tmax [20]: 1.6 h
Tmax [21]: 3.5 h
ED50 (Rattus norvegicus [22]): 21.7 mg/kg
ED50 (Rattus norvegicus [23]): 11.9 mg/kg
ED50 (Rattus norvegicus [24]): 16 mg/kg
inhibition in vivo at 20 mg/kg (Rattus norvegicus [1]): 76%
ED50 (Rattus norvegicus [25]): 3.6 mg/kg
Cmax [26]: 585 ng/mL
Cmax [27]: 523 ng/mL
Cmax [28]: 628 ng/mL
Cmax [29]: 135 ng/mL
ED50 (Monkey): 3.8 mg/kg
ED50 (Rattus norvegicus [30]): 2.4 mg/kg
Inhibition (Rattus norvegicus [31]): 99%
Inhibition (Rattus norvegicus [32]): 151%

N#Cc1ccc(Nc2ncnc3c2c(-c2ccc(Cl)cc2)cn3[C@@H]2OC[C@@H](O)[C@H]2O)cc1
IC50 (Adenosine kinase): 7 nM
inhibition in vivo at 20 mg/kg (Rattus norvegicus [1]): 75%

O[C@@H]1[C@H](O)CO[C@H]1n1cc(-c2ccccc2)c2c(Nc3ccc4c(c3)OCCO4)ncnc21
IC50 (Adenosine kinase): 4 nM
inhibition in vivo at 20 mg/kg (Rattus norvegicus [1]): 80%

CC1(C)O[C@@H](n2cc(-c3ccccc3)c3c(Nc4ccccc4)ncnc32)[C@H](O)[C@@H]1O
IC50 (Adenosine kinase): 4000 nM

Cc1ccccc1-c1cn([C@@H]2OC[C@@H](O)[C@H]2O)c2ncnc(Nc3ccc4c(c3)OCCO4)c12
IC50 (Adenosine kinase): 1 nM
inhibition in vivo at 20 mg/kg (Rattus norvegicus [1]): 99%

CCOc1cccc(Nc2ncnc3c2c(-c2ccccc2)cn3[C@@H]2OC[C@@H](O)[C@H]2O)c1
IC50 (Adenosine kinase): 2 nM
inhibition in vivo at 20 mg/kg (Rattus norvegicus [1]): 76%

Nc1ncnc2c1c(I)cn2[C@@H]1OC2(CC2)[C@@H](O)[C@H]1O
IC50 (Adenosine kinase): 600 nM

O[C@@H]1[C@H](O)CO[C@H]1n1cc(-c2ccccc2)c2c(Nc3ccccc3)ncnc21
IC50 (Adenosine kinase): 4 nM
inhibition in vivo at 20 mg/kg (Rattus norvegicus [1]): 78%

Nc1cccc(-c2cn([C@@H]3OC[C@@H](O)[C@H]3O)c3ncnc(Nc4ccc(F)cc4)c23)c1
IC50 (Adenosine kinase): 10 nM
inhibition in vivo at 20 mg/kg (Rattus norvegicus [1]): 31%

O[C@@H]1[C@H](O)CO[C@H]1n1cc(-c2ccccc2)c2c(Nc3ccc(Br)cc3)ncnc21
IC50 (Adenosine kinase): 5 nM
inhibition in vivo at 20 mg/kg (Rattus norvegicus [1]): 33%

CCOc1ccc(-c2cn([C@@H]3OC[C@@H](O)[C@H]3O)c3ncnc(Nc4ccc(C#N)cc4)c23)cc1
IC50 (Adenosine kinase): 2 nM
inhibition in vivo at 20 mg/kg (Rattus norvegicus [1]): 84%

C[C@H]1O[C@@H](n2cc(-c3ccccc3)c3c(Nc4ccc(F)cc4)ncnc32)[C@H](O)[C@@H]1O
inhibition in vivo at 20 mg/kg (Rattus norvegicus [1]): 59%
